Source: ChEMBL document CHEMBL1122293, “Synthesis, evaluation of chemical reactivity, and murine antineoplastic activity of 2-hydroxy-5-(3,4-dichlorophenyl)-6,7-bis(hydroxymethyl)-2,3-dihydro-1H- pyrrolizine bis(2-propylcarbamate) and 2-acyloxy derivatives as potential water-soluble prodrugs” (J Med Chem, 1983)
Converted amounts (≈) assume the structure as drawn.

Experiments:
B16 [1] = assay: No. of cures on day 60 at 10 mg/kg (ip) against B16 melanocarcinoma in mice; type: functional, Mus musculus
Method in brief: (§1)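 Female BDF1 mice given ip 0.5 mL of tumor brei (1.0 g tissue per 10 mL). Nine daily ip doses beginning 24 h later, as Klucel suspensions or a water/Tween-80 suspension. Acute toxicity scored day 5; survival read day 60. Cures counted per 10-animal group at day 60; weight difference reported as treated minus control (g).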

B16 [2] = assay: No. of cures on day 60 at 20 mg/kg (ip) against B16 melanocarcinoma in mice; type: functional, Mus musculus; method in brief: as §1
B16 [3] = assay: No. of cures on day 60 at 40 mg/kg (ip) against B16 melanocarcinoma in mice; type: functional, Mus musculus; method in brief: as §1
B16 [4] = assay: No. of cures on day 60 at 5 mg/kg (ip) against B16 melanocarcinoma in mice; type: functional, Mus musculus; method in brief: as §1
B16 [5] = assay: No. of cures on day 60 at 80 mg/kg (ip) against B16 melanocarcinoma in mice; type: functional, Mus musculus; method in brief: as §1
B16 [6] = assay: Median survival time of test animals compared to controls at 10 mg/kg (ip) against B16 melanocarcinoma in mice; type: functional, Mus musculus
Method in brief: (§2)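 Female BDF1 mice received B16 tumor brei ip (0.5 mL of 1.0 g tissue per 10 mL). From 24 h later they got nine daily ip doses, suspended in Klucel or water/Tween-80. Acute toxicity was assessed on day 5 and survival was evaluated on day 60. The value is median survival as % T/C, with 10 mice per group and a positive control run in parallel.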

B16 [7] = assay: Median survival time of test animals compared to controls at 20 mg/kg (ip) against B16 melanocarcinoma in mice; type: functional, Mus musculus; method in brief: as §2
B16 [8] = assay: Median survival time of test animals compared to controls at 40 mg/kg (ip) against B16 melanocarcinoma in mice; type: functional, Mus musculus; method in brief: as §2
B16 [9] = assay: Median survival time of test animals compared to controls at 5 mg/kg (ip) against B16 melanocarcinoma in mice; type: functional, Mus musculus; method in brief: as §2
B16 [10] = assay: Median survival time of test animals compared to controls at 80 mg/kg (ip) against B16 melanocarcinoma in mice; type: functional, Mus musculus; method in brief: as §2
B16 [11] = assay: Weight difference at 10 mg/kg (ip)against B16 melanocarcinoma in mice; type: functional, Mus musculus; method in brief: as §1
B16 [12] = assay: Weight difference at 20 mg/kg (ip)against B16 melanocarcinoma in mice; type: functional, Mus musculus; method in brief: as §1
B16 [13] = assay: Weight difference at 40 mg/kg (ip)against B16 melanocarcinoma in mice; type: functional, Mus musculus; method in brief: as §1
B16 [14] = assay: Weight difference at 5 mg/kg (ip)against B16 melanocarcinoma in mice; type: functional, Mus musculus; method in brief: as §1
B16 [15] = assay: Weight difference at 80 mg/kg (ip) against B16 melanocarcinoma in mice; type: functional, Mus musculus; method in brief: as §1
P388 [16] = assay: Weight difference at 80 mg/kg (ip)against P388 Lymphocytic Leukemia in mice; type: functional, Mus musculus
Method in brief: (§3)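 Male CDF1 mice inoculated ip with P388 leukemia cells. Nine daily ip doses beginning 24 h later, as suspensions in Klucel or water. Acute toxicity evaluated day 5. Weight difference reported as treated minus control (g).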

P388 [17] = assay: Median survival time of test animals compared to controls at 10 mg/kg (ip) against P388 Lymphocytic Leukemia in mice; type: functional, Mus musculus
Method in brief: (§4)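 P388 leukemia cells were given ip to male CDF1 mice. Dosing started 24 h later: nine daily ip doses given as suspensions in Klucel (hydroxypropylcellulose) or in water. Toxicity day was day 5 and evaluation was on day 30. The value is % T/C of median survival time against untreated controls, with a parallel positive-control arm.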

P388 [18] = assay: Median survival time of test animals compared to controls at 2.5 mg/kg (ip) against P388 Lymphocytic Leukemia in mice; type: functional, Mus musculus
Method in brief: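 P388 leukemia cells given ip to male CDF1 mice; ip dosing began 24 h later, nine daily doses, as suspensions in Klucel (hydroxypropylcellulose) or water. Acute toxicity checked on day 5. Survival read on day 30 as median survival time of treated versus control mice (% T/C). Weight difference is treated minus control, in grams.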

P388 [19] = assay: Median survival time of test animals compared to controls at 20 mg/kg (ip) against P388 Lymphocytic Leukemia in mice; type: functional, Mus musculus; method in brief: as §4
P388 [20] = assay: Median survival time of test animals compared to controls at 40 mg/kg (ip) against P388 Lymphocytic Leukemia in mice; type: functional, Mus musculus; method in brief: as §4
P388 [21] = assay: Median survival time of test animals compared to controls at 5 mg/kg (ip) against P388 Lymphocytic Leukemia in mice; type: functional, Mus musculus; method in brief: as §4
P388 [22] = assay: Median survival time of test animals compared to controls at 80 mg/kg (ip) against P388 Lymphocytic Leukemia in mice; type: functional, Mus musculus; method in brief: as §4
P388 [23] = assay: Log of the tumor cell population at the end of treatment at 10 mg/kg (ip) against P388 Lymphocytic Leukemia in mice; type: functional, Mus musculus
P388 [24] = assay: Log of the tumor cell population at the end of treatment at 20 mg/kg (ip) against P388 Lymphocytic Leukemia in mice; type: functional, Mus musculus
P388 [25] = assay: Log of the tumor cell population at the end of treatment at 40 mg/kg (ip) against P388 Lymphocytic Leukemia in mice; type: functional, Mus musculus
P388 [26] = assay: Log of the tumor cell population at the end of treatment at 5 mg/kg (ip) against P388 Lymphocytic Leukemia in mice; type: functional, Mus musculus
P388 [27] = assay: Log of the tumor cell population at the end of treatment at 80 mg/kg (ip) against P388 Lymphocytic Leukemia in mice; type: functional, Mus musculus
P388 [28] = assay: Weight difference at 5 mg/kg (ip)against P388 Lymphocytic Leukemia in mice; type: functional, Mus musculus; method in brief: as §3
P388 [29] = assay: Weight difference at 10 mg/kg (ip)against P388 Lymphocytic Leukemia in mice; type: functional, Mus musculus; method in brief: as §3
P388 [30] = assay: Weight difference at 2.5 mg/kg (ip)against P388 Lymphocytic Leukemia in mice; type: functional, Mus musculus; method in brief: as §3
P388 [31] = assay: Weight difference at 20 mg/kg (ip)against P388 Lymphocytic Leukemia in mice; type: functional, Mus musculus; method in brief: as §3
[32] = Water solubility of the compound; type: ADME; conditions: read-out: S
Method in brief: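 Excess bis(carbamate) (30-60 mg) in 2 mL distilled water, vortexed 10 min, filtered through Teflon wool and diluted. UV absorbance read at 291 nm. Concentration from a linear Beer's law calibration made with a salt standard (r = 0.998).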

P388 [33] = assay: Weight difference at 40 mg/kg (ip)against P388 Lymphocytic Leukemia in mice; type: functional, Mus musculus; method in brief: as §3
P388 [34] = assay: Weight difference at 50 mg/kg (ip)against P388 Lymphocytic Leukemia in mice; type: functional, Mus musculus
Method in brief: (§5)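 Male CDF1 mice given 6×10^6 leukemia cells ip. Five daily ip doses beginning 24 h later, as Klucel suspension or aqueous solution. Acute toxicity on day 5; survival assessed on day 30. Weight difference reported as treated minus control (g).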

P388 [35] = assay: Median survival time of test animals compared to controls at 100 mg/kg (ip) against P388 Lymphocytic Leukemia in mice; type: functional, Mus musculus
Method in brief: (§6)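 P388 leukemia cells were inoculated ip into male CDF1 mice. Treatment began 24 h later, given ip as five daily doses, either as a Klucel (hydroxypropylcellulose) suspension or as an aqueous solution. Acute toxicity was assessed on day 5 and results were read on day 30. The value is median survival of treated versus control mice, as % T/C.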

P388 [36] = assay: Median survival time of test animals compared to controls at 12.5 mg/kg (ip) against P388 Lymphocytic Leukemia in mice; type: functional, Mus musculus
Method in brief: (§7)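 P388 leukemia cells inoculated ip into male CDF1 mice; ip treatment started 24 h later, five daily doses, as Klucel (hydroxypropylcellulose) suspension or aqueous solution. Acute toxicity on day 5. Day-30 median survival of treated versus control mice expressed as % T/C. Weight difference is treated minus control, in grams.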

P388 [37] = assay: Median survival time of test animals compared to controls at 25 mg/kg (ip) against P388 Lymphocytic Leukemia in mice; type: functional, Mus musculus; method in brief: as §6
P388 [38] = assay: Median survival time of test animals compared to controls at 50 mg/kg (ip) against P388 Lymphocytic Leukemia in mice; type: functional, Mus musculus; method in brief: as §6
P388 [39] = assay: Log of the tumor cell population at the end of treatment at 100 mg/kg (ip) against P388 Lymphocytic Leukemia in mice; type: functional, Mus musculus
P388 [40] = assay: Log of the tumor cell population at the end of treatment at 12.5 mg/kg (ip) against P388 Lymphocytic Leukemia in mice; type: functional, Mus musculus
P388 [41] = assay: Log of the tumor cell population at the end of treatment at 25 mg/kg (ip) against P388 Lymphocytic Leukemia in mice; type: functional, Mus musculus
P388 [42] = assay: Log of the tumor cell population at the end of treatment at 50 mg/kg (ip) against P388 Lymphocytic Leukemia in mice; type: functional, Mus musculus
P388 [43] = assay: Weight difference at 25 mg/kg (ip)against P388 Lymphocytic Leukemia in mice; type: functional, Mus musculus; method in brief: as §5
P388 [44] = assay: Weight difference at 100 mg/kg (ip)against P388 Lymphocytic Leukemia in mice; type: functional, Mus musculus; method in brief: as §5
P388 [45] = assay: Weight difference at 12.5 mg/kg (ip)against P388 Lymphocytic Leukemia in mice; type: functional, Mus musculus; method in brief: as §7

For CC(C)NC(=O)OCc1c(COC(=O)NC(C)C)c(-c2ccc(Cl)c(Cl)c2)n2c1CC(OC(=O)CN(C)C)C2 (centres undefined), the Cures (B16 [1]) was 0, the Cures (B16 [2]) was 0 and the Cures (B16 [3]) was 1. It also gave a Cures (B16 [4]) of 0, a Cures (B16 [5]) of 0 and a T/C (B16 [6]) of 152%. For the same compound, the T/C (B16 [7]) was 152%, the T/C (B16 [8]) was 174% and the T/C (B16 [9]) was 106%. It also gave a T/C (B16 [10]) of less than 100%, a Weight change (B16 [11]) of 0.2 T-C and a Weight change (B16 [12]) of 0.5 g. For the same compound, the Weight change (B16 [13]) was -0.8 g, the Weight change (B16 [14]) was 0.2 g and the Weight change (B16 [15]) was -1.5 g. For the same compound, the Weight change (P388 [16]) was -3.4 g, the T/C (P388 [17]) was 128% and the Log cell kill (P388 [18]) was -1.96. For the same compound, the T/C (P388 [18]) was 101%, the T/C (P388 [19]) was 146% and the T/C (P388 [20]) was 144%. For the same compound, the T/C (P388 [21]) was 117%, the T/C (P388 [22]) was 110% and the Log cell kill (P388 [23]) was -1.61. The Log cell kill (P388 [24]) was -1.37, the Log cell kill (P388 [25]) was -1.41 and the Log cell kill (P388 [26]) was -1.76. The Log cell kill (P388 [27]) was -1.84, the Weight change (P388 [28]) was -1.3 g and the Weight change (P388 [29]) was -2 g. For the same compound, the Weight change (P388 [30]) was 0.1 g, the Weight change (P388 [31]) was -1.9 g and the solubility [32] was 0.0196 mM (≈ 11.4 µg/mL). It also gave a Weight change (P388 [33]) of -3.1 g and a half-life (Half life was determined) of 248 min.
CC(C)NC(=O)OCc1c(COC(=O)NC(C)C)c(-c2ccc(Cl)c(Cl)c2)n2c1CC(OC(=O)CCC(=O)O)C2.CN(C)c1ccncc1 (centres undefined) gave a Weight change (P388 [34]) of -2.2 g, a T/C (P388 [35]) of 125% and a T/C (P388 [36]) of 106%. The T/C (P388 [37]) was 107%, the T/C (P388 [38]) was 111% and the Log cell kill (P388 [39]) was -1.08. For the same compound, the Log cell kill (P388 [40]) was -1.45, the Log cell kill (P388 [41]) was -1.44 and the Log cell kill (P388 [42]) was -1.39. For the same compound, the Weight change (P388 [43]) was -1.2 g, the Weight change (P388 [44]) was -1.8 g and the Weight change (P388 [45]) was -1.3 g. It also gave a solubility [32] of 30 mM and a half-life (Half life was determined) of 153 min.
